“And” between values parts separate entries of the source, which are not always exact repeats. Equal values may be shown once. Read-outs that look alike come from different tables or passages of the source.
Assays:
[1] = test system: HCT-116 cells; experiment: Flow cytometric analysis of apoptosis; type: cell-based, human
[2] = test system: HCT-116 cells; experiment: MTT cytotoxicity, HCT-116; type: cell-based, human
[3] = test system: Bcl-2; experiment: RT-PCR, Bcl-2 level in HCT-116 cells; type: cell-based, human
[4] = target: EGFR^T790M (Homo sapiens, UniProt P00533, T790M); experiment: In vitro EGFR kinase inhibition; type: biochemical
EGFR^T790M, sequence (P00533 25-1210 T790M): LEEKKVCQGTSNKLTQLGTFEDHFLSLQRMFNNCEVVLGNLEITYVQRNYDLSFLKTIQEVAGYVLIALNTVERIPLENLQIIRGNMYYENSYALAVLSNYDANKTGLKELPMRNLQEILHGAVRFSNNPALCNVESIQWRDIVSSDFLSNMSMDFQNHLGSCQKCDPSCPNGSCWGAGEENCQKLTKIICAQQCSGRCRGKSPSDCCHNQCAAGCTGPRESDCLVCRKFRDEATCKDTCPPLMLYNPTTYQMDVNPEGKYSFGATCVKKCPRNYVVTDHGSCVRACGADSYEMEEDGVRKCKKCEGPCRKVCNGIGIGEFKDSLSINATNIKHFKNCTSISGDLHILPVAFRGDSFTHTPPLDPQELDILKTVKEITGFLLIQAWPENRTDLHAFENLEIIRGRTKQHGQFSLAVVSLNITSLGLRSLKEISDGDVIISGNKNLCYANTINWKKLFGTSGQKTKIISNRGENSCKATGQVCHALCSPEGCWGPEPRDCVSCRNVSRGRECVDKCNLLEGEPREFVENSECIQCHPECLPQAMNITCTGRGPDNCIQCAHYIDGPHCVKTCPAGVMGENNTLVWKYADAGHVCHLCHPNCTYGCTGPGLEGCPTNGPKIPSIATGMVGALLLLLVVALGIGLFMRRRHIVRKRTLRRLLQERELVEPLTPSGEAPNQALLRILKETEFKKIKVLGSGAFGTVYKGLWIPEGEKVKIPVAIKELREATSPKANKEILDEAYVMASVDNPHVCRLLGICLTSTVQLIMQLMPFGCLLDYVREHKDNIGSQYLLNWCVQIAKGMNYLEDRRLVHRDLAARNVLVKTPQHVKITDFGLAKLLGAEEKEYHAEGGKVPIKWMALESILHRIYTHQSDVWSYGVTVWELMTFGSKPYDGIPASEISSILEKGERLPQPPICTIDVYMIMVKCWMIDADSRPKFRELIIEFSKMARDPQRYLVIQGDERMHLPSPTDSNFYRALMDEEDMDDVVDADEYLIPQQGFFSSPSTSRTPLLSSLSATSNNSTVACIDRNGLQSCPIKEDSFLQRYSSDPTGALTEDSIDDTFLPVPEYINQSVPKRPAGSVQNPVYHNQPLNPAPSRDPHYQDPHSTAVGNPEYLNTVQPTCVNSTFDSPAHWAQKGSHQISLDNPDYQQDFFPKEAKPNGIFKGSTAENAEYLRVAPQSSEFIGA

[5] = test system: Casp9; experiment: RT-PCR, Casp9 level in HCT-116 cells; type: cell-based, human; details: HCT-116 treated with 23.3 µM, vs control cells = 1
How it was run: (§1)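 Total RNA extracted from HCT-116 cells after test compound exposure using a commercial extraction kit. Transcript levels were measured by RT-PCR with SYBR Green master mix. Expression was compared with untreated control cells, taken as 1, and reported as fold change.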

[6] = target: EGFR^WT (Homo sapiens, UniProt P00533); experiment: In vitro EGFR kinase inhibition; type: biochemical
EGFR^WT, sequence (P00533 25-1210): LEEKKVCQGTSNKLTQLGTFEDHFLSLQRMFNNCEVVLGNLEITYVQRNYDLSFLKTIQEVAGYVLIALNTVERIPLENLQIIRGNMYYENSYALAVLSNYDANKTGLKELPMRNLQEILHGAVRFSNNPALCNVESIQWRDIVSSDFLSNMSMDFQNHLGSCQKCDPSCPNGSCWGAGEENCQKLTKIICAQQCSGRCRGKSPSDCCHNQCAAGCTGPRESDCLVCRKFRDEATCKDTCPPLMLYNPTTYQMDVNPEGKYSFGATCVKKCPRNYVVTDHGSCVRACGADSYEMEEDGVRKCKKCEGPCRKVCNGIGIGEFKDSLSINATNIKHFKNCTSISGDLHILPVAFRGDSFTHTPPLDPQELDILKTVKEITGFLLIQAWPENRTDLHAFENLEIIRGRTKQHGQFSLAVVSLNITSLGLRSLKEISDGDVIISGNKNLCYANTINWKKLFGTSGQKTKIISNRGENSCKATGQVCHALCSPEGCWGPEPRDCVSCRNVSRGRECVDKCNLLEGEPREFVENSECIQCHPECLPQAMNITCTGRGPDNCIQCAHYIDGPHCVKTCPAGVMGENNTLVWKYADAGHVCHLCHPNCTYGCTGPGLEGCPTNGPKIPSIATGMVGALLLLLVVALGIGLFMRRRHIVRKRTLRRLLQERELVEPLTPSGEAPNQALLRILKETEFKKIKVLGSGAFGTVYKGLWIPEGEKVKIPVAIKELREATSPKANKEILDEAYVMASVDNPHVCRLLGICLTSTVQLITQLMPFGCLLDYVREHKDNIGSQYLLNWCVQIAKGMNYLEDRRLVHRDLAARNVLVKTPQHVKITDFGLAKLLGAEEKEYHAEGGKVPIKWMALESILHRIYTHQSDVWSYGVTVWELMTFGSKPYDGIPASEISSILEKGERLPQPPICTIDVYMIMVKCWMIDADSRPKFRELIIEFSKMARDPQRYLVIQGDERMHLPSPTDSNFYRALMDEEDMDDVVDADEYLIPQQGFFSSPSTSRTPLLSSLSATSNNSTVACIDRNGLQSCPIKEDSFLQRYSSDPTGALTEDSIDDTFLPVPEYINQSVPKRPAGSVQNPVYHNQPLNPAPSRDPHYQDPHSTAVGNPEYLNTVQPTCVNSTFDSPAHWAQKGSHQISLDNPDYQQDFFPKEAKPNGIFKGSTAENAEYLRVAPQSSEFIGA

[7] = test system: BAX; experiment: RT-PCR, BAX level in HCT-116 cells; type: cell-based, human; details: HCT-116 treated with 23.3 µM, vs control cells = 1
How it was run: as §1

[8] = test system: Casp3; experiment: RT-PCR, Casp3 level in HCT-116 cells; type: cell-based, human; details: HCT-116 treated with 23.3 µM, vs control cells = 1
How it was run: as §1

[9] = test system: H1975 cells; experiment: MTT cytotoxicity, H1975; type: cell-based; details: Homo sapiens, NCI-H1975, read-out: H1975 IC50
[10] = Homo sapiens, HCT-116, read-out: HCT-116 IC50, MTT, erlotinib as reference
[11] = read-out: HCT-116 IC50, MTT, erlotinib as reference

Cn1cnc2c1c(=O)n(CC(=O)Nc1c(Cl)cccc1Cl)c(=O)n2C [Compound T-1-DOCA, N-(2,6-Dichlorophenyl)-2-(3,7-dimethyl-2,6-dioxo-2,3,6,7-tetrahydro-1H-purin-1-yl)acetamide]
increase of the total percentage of apoptotic cells vs control ([1]; HCT-116): ~10 folds
Apoptosis, Early ([1]; HCT-116, 72 h, Annexin V/PI): 8.55%
Apoptosis, Late ([1]; HCT-116, 72 h, Annexin V/PI): 18.07%
Necrosis ([1]; HCT-116, 72 h, Annexin V/PI): 3.09%
IC50 [2, 10]: 23.4 µM
selectivity index (SI), HCT-116 ([2]; SI = IC50 normal cells (Vero) / IC50 cancer cells): 4.1
IC50 [2, 11]: 23.3 µM
Bcl-2 reduction compared to the control ([3]; HCT-116, reduction factor): 2 fold
RT-PCR Fold change Bcl-2 ([3]; HCT-116 treated with 23.3 µM, vs control cells = 1): 0.521
IC50 [4]: 269 nM
RT-PCR Fold change Casp9 [5]: 2.2 and 2.238
IC50 [6]: 56.9 nM
RT-PCR Fold change BAX [7]: 5.522
RT-PCR Fold change Casp3 [8]: 3.8 and 3.829
IC50 [9]: 14.1 µM

C#Cc1cccc(Nc2ncnc3cc(OCCOC)c(OCCOC)cc23)c1 [Erlotinib, reference compound]
IC50 [2, 10]: 17.8 µM
IC50 [2, 11]: 17.9 µM
